# Experiments:
# [1] = in vivo, ref [27], [28]; cited from earlier work
# [2] = cited from earlier work
# [3] = Proteolytic inactivation by human kidney membranes with GC-A receptor bioassay; type: in vitro ADME
# GC-A = details: ref [15], cited from earlier work
# human GC-A [4] = molecular target: T1, human GC-A (Homo sapiens, UniProt P16066); assay: Whole-cell 125I-ANP competition binding, 293-GC-A cells; details: IC50 proBNP1–108 / IC50 BNP1–32
# T1 sequence (P16066 33-1061): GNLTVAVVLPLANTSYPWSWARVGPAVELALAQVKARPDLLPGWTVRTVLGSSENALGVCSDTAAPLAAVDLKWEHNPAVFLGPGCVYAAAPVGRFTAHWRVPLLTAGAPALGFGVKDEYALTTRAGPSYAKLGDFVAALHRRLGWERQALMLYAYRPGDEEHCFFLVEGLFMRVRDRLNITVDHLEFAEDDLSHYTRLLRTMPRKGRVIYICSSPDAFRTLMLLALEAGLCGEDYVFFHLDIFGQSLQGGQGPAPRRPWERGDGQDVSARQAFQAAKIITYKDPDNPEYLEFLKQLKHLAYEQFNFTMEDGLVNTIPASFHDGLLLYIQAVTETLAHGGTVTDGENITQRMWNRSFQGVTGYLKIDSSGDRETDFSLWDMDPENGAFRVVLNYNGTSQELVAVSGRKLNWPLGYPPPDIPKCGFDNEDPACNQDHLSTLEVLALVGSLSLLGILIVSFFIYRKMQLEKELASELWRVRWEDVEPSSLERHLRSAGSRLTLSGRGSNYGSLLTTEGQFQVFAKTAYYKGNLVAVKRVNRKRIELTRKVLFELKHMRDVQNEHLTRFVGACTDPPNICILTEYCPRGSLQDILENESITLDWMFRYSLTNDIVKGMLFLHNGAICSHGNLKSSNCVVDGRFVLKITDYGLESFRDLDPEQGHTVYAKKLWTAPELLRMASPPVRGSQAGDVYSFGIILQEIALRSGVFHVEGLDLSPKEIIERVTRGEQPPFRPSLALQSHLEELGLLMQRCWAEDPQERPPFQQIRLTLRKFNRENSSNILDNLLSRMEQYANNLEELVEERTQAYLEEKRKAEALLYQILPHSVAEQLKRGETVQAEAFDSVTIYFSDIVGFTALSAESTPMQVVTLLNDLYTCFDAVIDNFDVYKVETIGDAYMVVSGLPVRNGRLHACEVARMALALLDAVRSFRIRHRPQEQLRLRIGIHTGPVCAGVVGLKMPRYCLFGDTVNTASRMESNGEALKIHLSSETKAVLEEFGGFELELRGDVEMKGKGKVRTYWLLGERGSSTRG
# Summary of the method: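 293-GC-A cells on poly-d-lysine, at 75%–90% confluence, held 1–2 h at 37 °C in DMEM with 0.2% BSA. Incubated 1 h at 4 °C with ¹²⁵I-ANP in 1% BSA binding medium, with or without increasing unlabeled peptide. Washed twice with ice-cold PBS, lysed in 1 mol/L NaOH, γ-counted. B/Bo plotted against log competitor to give IC50. Triplicates in 3 experiments.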
# human GC-A [5] = molecular target: T1, human GC-A; assay: Cellular cGMP elevation in HEK293 cells stably expressing human GC-A; type: cell-based
# Summary of the method: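 HEK293 cells stably expressing human GC-A, held serum-free 4–12 h to 75%–90% confluence. Preincubated 10 min at 37 °C in DMEM with 1 mmol/L IBMX and 25 mmol/L HEPES pH 7.4, then exposed 3 min to increasing peptide in the same medium. Stopped with ice-cold 80% ethanol; dried supernatant assayed for cGMP by RIA. Triplicates in 3 separate assays; EC50 with 95% CI.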
substance,measurement,setting,value
"B-type natriuretic peptide [BNP, reference compound]",Half-life in humans,[1],20 min
same,Half-life in rats,"[2]; rat, in vivo",1 min
"proBNP1–108: recombinant human 108-residue BNP prohormone with N-terminal His6-tag and rTEV site, expressed in E. coli",Fold longer half time for degradation by human kidney membranes than BNP1–32,[3],2.7 fold
same,Fold longer time for complete inactivation than BNP1–32,[3],6 fold
same,Fold reduced potency compared with BNP1–32,GC-A; cGMP in human endothelial and vascular smooth muscle cells,6- to 8 fold
same,Fold higher IC50 than BNP1–32 on GC-A,human GC-A [4],approximately 35 fold
same,Fold greater EC50 than BNP1–32 on GC-A,human GC-A [5]; EC50 proBNP1–108 / EC50 BNP1–32,approximately 13 fold
same,Maximal stimulation of GC-A,human GC-A [5]; result in words,near-maximum activities
glycosylated proBNP1–108: glycosylated version of human proBNP1–108 studied in cited literature,"Potency on activation of GC-A, glycosylated versus nonglycosylated",GC-A; result in words,no significant difference
same,Half-life in rats compared with nonglycosylated proBNP1–108,"[2]; result in words, ref [26]",longer half-life

# Source: article PMC4855511 (Clinical chemistry, 2011)
